{"source": "ChEMBL document CHEMBL1129268", "about": "(J Med Chem, 1996)", "key": {"[1]": {"target": "T1, Metabotropic glutamate receptor 1 (Homo sapiens, UniProt Q13255)", "T1 sequence (Q13255 whole entry)": "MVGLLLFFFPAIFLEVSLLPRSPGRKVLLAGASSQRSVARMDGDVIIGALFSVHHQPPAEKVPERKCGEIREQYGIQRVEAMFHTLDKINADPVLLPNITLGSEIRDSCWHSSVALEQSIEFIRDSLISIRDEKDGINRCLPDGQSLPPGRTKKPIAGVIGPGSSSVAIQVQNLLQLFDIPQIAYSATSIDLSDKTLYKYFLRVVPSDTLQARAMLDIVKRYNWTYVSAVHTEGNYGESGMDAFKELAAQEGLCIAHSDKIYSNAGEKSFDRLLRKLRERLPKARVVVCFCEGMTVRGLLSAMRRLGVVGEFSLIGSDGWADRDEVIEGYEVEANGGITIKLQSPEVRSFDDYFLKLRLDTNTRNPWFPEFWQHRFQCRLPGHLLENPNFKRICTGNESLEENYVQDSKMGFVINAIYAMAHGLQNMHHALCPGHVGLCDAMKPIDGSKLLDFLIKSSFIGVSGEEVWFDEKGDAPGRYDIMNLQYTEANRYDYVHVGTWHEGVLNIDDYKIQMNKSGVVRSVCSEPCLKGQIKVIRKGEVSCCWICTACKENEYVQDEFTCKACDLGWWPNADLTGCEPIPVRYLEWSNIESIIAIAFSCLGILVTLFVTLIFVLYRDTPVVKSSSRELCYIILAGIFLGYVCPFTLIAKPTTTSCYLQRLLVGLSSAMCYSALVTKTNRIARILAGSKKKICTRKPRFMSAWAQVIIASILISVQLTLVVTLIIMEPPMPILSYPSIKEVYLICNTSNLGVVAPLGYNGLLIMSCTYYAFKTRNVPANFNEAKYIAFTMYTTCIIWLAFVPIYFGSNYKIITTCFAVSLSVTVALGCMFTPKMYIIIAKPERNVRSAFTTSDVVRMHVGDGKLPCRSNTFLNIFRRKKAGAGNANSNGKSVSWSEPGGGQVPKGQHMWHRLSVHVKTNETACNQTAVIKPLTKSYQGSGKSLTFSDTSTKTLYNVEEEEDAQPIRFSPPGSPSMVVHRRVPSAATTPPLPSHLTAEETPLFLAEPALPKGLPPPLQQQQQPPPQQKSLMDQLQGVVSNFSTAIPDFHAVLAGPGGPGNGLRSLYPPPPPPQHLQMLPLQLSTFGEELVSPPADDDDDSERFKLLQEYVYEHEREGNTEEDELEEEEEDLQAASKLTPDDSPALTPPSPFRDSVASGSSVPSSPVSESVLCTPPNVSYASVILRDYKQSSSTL", "assay": "Agonistic activity at mGlu1-alpha receptor expressed in CHO cells", "assay_type": "functional, cell-based"}, "[2]": {"target": "T2, Metabotropic glutamate receptor 4 (Homo sapiens, UniProt Q14833)", "T2 sequence (Q14833 whole entry)": "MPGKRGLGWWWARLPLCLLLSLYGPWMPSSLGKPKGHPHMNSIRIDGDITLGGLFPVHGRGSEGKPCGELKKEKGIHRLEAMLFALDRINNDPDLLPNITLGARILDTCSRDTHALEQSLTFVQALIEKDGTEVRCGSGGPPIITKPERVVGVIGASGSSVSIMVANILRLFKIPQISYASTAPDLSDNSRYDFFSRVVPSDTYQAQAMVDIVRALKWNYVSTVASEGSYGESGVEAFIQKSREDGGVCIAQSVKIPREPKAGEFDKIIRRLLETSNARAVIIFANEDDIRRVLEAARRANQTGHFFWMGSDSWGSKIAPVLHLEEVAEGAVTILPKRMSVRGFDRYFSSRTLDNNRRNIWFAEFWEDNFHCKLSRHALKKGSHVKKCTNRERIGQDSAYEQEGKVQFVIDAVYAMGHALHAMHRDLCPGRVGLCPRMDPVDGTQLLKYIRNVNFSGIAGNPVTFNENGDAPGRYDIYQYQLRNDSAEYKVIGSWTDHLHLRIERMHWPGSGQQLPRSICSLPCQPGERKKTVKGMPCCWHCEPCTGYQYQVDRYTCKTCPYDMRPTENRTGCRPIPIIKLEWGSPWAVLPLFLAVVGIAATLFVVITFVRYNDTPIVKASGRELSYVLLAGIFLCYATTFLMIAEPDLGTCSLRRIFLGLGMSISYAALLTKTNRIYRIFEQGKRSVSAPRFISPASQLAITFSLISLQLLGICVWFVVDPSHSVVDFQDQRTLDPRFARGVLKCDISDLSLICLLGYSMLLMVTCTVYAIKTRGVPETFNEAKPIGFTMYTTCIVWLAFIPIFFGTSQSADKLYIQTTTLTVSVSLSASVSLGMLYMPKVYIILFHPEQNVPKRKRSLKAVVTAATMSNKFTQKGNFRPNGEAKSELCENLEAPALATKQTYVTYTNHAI", "assay": "Agonistic activity at mGlu4a receptor expressed in CHO cells", "assay_type": "functional, cell-based", "how_it_was_run": "(§1)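 CHO cells expressing the receptor were kept at 37 °C in DMEM with 2 mM glutamine, 1% proline and 10% dialyzed FCS, and plated 2 days before assay. Cells were incubated 10 min in PBS with ligand, 10 µM forskolin and 1 mM IBMX, and cAMP was measured by RIA. Agonism is inhibition of forskolin-induced cAMP versus buffer-only control.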"}, "[3]": {"target": "T3, Metabotropic glutamate receptor 6 (Homo sapiens, UniProt O15303)", "T3 sequence (O15303 whole entry)": "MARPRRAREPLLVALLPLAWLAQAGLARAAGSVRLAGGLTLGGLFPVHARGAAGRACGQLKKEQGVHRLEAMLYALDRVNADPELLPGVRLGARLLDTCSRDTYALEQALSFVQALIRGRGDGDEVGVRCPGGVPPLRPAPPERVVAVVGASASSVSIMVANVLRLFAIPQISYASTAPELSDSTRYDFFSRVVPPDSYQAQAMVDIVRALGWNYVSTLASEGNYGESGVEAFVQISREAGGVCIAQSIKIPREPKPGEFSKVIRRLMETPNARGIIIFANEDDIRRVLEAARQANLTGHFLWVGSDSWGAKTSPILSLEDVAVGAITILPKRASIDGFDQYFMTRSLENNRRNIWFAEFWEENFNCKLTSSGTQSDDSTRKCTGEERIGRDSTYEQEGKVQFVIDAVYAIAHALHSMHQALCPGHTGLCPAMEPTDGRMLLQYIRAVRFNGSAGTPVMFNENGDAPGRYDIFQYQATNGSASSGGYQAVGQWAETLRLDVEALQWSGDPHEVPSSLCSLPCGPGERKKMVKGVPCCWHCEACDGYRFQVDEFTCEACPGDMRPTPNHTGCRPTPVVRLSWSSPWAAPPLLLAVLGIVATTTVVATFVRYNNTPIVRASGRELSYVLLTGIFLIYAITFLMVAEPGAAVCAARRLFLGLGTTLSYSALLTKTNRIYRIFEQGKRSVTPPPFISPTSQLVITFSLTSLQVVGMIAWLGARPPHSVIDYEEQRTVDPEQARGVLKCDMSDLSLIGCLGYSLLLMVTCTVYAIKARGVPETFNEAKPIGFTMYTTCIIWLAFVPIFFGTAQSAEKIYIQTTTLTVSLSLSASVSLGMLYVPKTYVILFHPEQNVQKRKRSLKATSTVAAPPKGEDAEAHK", "assay": "Agonistic activity at mGlu6 receptor expressed in CHO cells", "assay_type": "functional, cell-based", "how_it_was_run": "as §1"}, "[4]": {"target": "T4, Metabotropic glutamate receptor 2 (Homo sapiens, UniProt Q14416)", "T4 sequence (Q14416 whole entry)": "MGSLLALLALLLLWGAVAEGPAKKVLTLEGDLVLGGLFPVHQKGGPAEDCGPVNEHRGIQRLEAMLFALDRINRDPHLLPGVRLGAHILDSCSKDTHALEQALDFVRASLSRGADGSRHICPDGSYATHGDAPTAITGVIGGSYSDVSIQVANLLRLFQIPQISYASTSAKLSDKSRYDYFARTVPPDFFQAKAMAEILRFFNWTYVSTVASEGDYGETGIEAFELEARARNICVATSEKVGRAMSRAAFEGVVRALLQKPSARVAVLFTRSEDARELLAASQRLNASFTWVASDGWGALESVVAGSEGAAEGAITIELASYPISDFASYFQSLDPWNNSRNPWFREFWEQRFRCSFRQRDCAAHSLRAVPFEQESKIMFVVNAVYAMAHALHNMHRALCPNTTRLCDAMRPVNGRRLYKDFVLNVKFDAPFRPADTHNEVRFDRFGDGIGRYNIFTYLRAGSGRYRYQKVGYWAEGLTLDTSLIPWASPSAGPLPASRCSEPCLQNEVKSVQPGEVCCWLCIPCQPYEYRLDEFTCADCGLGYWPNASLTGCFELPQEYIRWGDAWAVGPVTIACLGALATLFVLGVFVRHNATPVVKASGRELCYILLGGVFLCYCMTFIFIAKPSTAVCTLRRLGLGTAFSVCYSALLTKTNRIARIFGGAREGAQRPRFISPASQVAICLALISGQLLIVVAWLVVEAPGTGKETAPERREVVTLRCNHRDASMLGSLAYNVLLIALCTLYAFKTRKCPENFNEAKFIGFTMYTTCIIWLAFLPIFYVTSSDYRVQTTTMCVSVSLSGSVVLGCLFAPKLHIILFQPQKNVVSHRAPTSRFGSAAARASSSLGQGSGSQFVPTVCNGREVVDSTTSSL", "assay": "Agonistic activity at mGlu2 receptor expressed in CHO cells", "assay_type": "functional, cell-based", "how_it_was_run": "as §1"}, "[5]": {"target": "T3, Metabotropic glutamate receptor 6", "assay": "Agonist activity of the compound at Metabotropic Excitatory Amino acid Receptors Expressed in CHO cells. mGlu6", "assay_type": "functional, cell-based", "how_it_was_run": "(§2)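 CHO cells expressing mGlu2, mGlu4a or mGlu6, seeded 2 days before assay. Incubated 10 min in PBS with ligand, 10 µM forskolin and 1 mM IBMX. […] EC50 from dose-response, mean ± SEM of at least two independent experiments.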"}, "[6]": {"target": "T4, Metabotropic glutamate receptor 2", "assay": "Agonist activity of the compound at Metabotropic Excitatory Amino acid Receptors Expressed in CHO cells. mGlu2", "assay_type": "functional, cell-based", "how_it_was_run": "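CHO cells expressing mGlu2, mGlu4a or mGlu6, seeded 2 days before assay. Incubated 10 min in PBS with ligand, 10 µM forskolin and 1 mM IBMX. EC50 from dose-response, mean ± SEM of at least two independent experiments.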"}, "[7]": {"target": "T1, Metabotropic glutamate receptor 1", "assay": "Agonist activity of the compound at Metabotropic Excitatory Amino acid Receptors Expressed in CHO cells. mGlu1-alpha", "assay_type": "functional, cell-based", "how_it_was_run": "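CHO cells stably expressing mGlu1α, seeded 2 days before assay and labelled with [3H]inositol (1 µCi/mL) for 24 h. Ligand in PBS-LiCl for 20 min; total [3H]inositol mono-, bis- and trisphosphates by ion-exchange chromatography, fold over buffer-only control. EC50 from dose-response, mean ± SEM of at least two independent experiments.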"}, "Glutamate NMDA receptor [8]": {"target": "Glutamate NMDA receptor", "assay": "The compound was evaluated for agonist activity at NMDA receptor in rat cortical wedge preparation", "assay_type": "functional", "how_it_was_run": "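Rat cortical wedge under superfusion. Test and standard compounds were dissolved in the superfusion medium, and the potential difference between the recording and reference electrodes was charted.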"}, "Glutamate NMDA receptor [9]": {"target": "Glutamate NMDA receptor", "assay": "Agonistic activity at NMDA receptor of rat brain membrane using [3H]MK-801 as radioligand", "assay_type": "functional", "how_it_was_run": "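Rat brain membranes were prepared per Ransom and Stec. [3H]MK-801 binding was run on fully stimulated membranes, with incubation lengthened to 4 h.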"}, "[10]": {"target": "Glutamate receptor ionotropic, kainate", "assay": "The compound was evaluated for agonist to competitive inhibition of radioligand ([3H]- kainic acid ) at Ionotropic glutamate receptor kainate", "assay_type": "functional"}, "[11]": {"target": "Glutamate receptor ionotropic, AMPA (Rattus norvegicus, UniProt P19490+P19491+P19492+P19493)", "assay": "Agonistic activity at Ionotropic glutamate receptor AMPA of rat brain membrane using [3H]AMPA as radioligand", "assay_type": "functional"}, "[12]": {"target": "T2, Metabotropic glutamate receptor 4", "assay": "Agonist activity of the compound at Metabotropic Excitatory Amino acid Receptors Expressed in CHO cells. mGlu4a", "assay_type": "functional, cell-based", "how_it_was_run": "as §2"}}, "note": "pEC50, pIC50: −log10 of the molar value.", "data": [{"smiles": "Cc1onc(O)c1CCC(N)C(=O)O", "note": "(stereo not drawn)", "values": [{"measurement": "pEC50", "setting": "[1]", "value": "< 3.00"}, {"measurement": "pEC50", "setting": "[2]", "value": "< 2.52"}, {"measurement": "pEC50", "setting": "[3]", "value": 4.09}, {"measurement": "pEC50", "setting": "[4]", "value": "< 3.00"}]}, {"smiles": "NC(CCCCC(=O)O)C(=O)O", "note": "(stereo not drawn)", "values": [{"measurement": "pEC50", "setting": "[1]", "value": "< 3.00"}, {"measurement": "pEC50", "setting": "[3]", "value": "< 3.00"}, {"measurement": "pEC50", "setting": "[4]", "value": "< 3.00"}]}, {"smiles": "Cc1o[nH]c(=O)c1CCCCC(N)C(=O)O", "note": "(stereo not drawn)", "values": [{"measurement": "pEC50", "setting": "[1]", "value": "< 3.00"}, {"measurement": "pEC50", "setting": "[3]", "value": "< 3.00"}, {"measurement": "pEC50", "setting": "[4]", "value": "< 3.00"}]}, {"smiles": "N[C@H](CCCC(=O)O)C(=O)O", "values": [{"measurement": "pEC50", "setting": "[1]", "value": "< 3.00"}, {"measurement": "pEC50", "setting": "[3]", "value": "< 3.00"}, {"measurement": "pEC50", "setting": "[4]", "value": "< 3.00"}]}, {"smiles": "Cc1onc(O)c1C[C@@H](N)C(=O)O", "values": [{"measurement": "pEC50", "setting": "[5]", "value": "< 3.00"}, {"measurement": "pEC50", "setting": "[6]", "value": "< 3.00"}, {"measurement": "pEC50", "setting": "[7]", "value": "< 3.00"}]}, {"smiles": "Cc1o[nH]c(=O)c1C(N)C(=O)O", "note": "(stereo not drawn)", "values": [{"measurement": "pEC50", "setting": "Glutamate NMDA receptor [8]", "value": 4.92}, {"measurement": "pIC50", "setting": "Glutamate NMDA receptor [9]", "value": "< 4.00"}, {"measurement": "pEC50", "setting": "[5]", "value": "< 3.00"}, {"measurement": "pEC50", "setting": "[7]", "value": "< 3.00"}, {"measurement": "pIC50", "setting": "[10]", "value": "< 4.00"}, {"measurement": "pIC50", "setting": "[11]", "value": "< 4.00"}]}, {"smiles": "NC(CCCCCC(=O)O)C(=O)O", "note": "(stereo not drawn)", "values": [{"measurement": "pEC50", "setting": "[1]", "value": "< 3.00"}, {"measurement": "pEC50", "setting": "[3]", "value": "< 3.00"}, {"measurement": "pEC50", "setting": "[4]", "value": "< 3.00"}]}, {"smiles": "Cc1onc(O)c1CCCC(N)C(=O)O", "note": "(stereo not drawn)", "values": [{"measurement": "pEC50", "setting": "[1]", "value": "< 3.00"}, {"measurement": "pEC50", "setting": "[2]", "value": "< 2.52"}, {"measurement": "pEC50", "setting": "[3]", "value": 3.39}, {"measurement": "pEC50", "setting": "[4]", "value": "< 3.00"}]}, {"smiles": "N[C@@H](CCCC(=O)O)C(=O)O", "note": "[(S)-2-AMINOADIPIC ACID]", "values": [{"measurement": "pEC50", "setting": "[1]", "value": "< 3.00"}, {"measurement": "pEC50", "setting": "[2]", "value": "< 2.52"}, {"measurement": "pEC50", "setting": "[3]", "value": 3.85}, {"measurement": "pEC50", "setting": "[4]", "value": 4.46}]}, {"smiles": "Cc1onc(O)c1C[C@H](N)C(=O)O", "note": "[(S)-AMPA]", "values": [{"measurement": "pEC50", "setting": "[12]", "value": "< 2.52"}, {"measurement": "pEC50", "setting": "[5]", "value": 3.66}, {"measurement": "pEC50", "setting": "[6]", "value": "< 3.00"}, {"measurement": "pEC50", "setting": "[7]", "value": "< 3.00"}]}, {"smiles": "N[C@@H](CC(=O)O)C(=O)O", "note": "[ASPARTIC ACID]", "values": [{"measurement": "pEC50", "setting": "[1]", "value": "< 3.00"}, {"measurement": "pEC50", "setting": "[3]", "value": "< 3.00"}, {"measurement": "pEC50", "setting": "[4]", "value": "< 3.00"}]}, {"smiles": "N[C@H](CC(=O)O)C(=O)O", "note": "[D-ASPARTATE]", "values": [{"measurement": "pEC50", "setting": "[1]", "value": "< 3.00"}, {"measurement": "pEC50", "setting": "[3]", "value": "< 3.00"}, {"measurement": "pEC50", "setting": "[4]", "value": "< 3.00"}]}]}
